Compound activity: PubChem, The Scripps Research Institute Molecular Screening Center
An excerpt weighted towards active compounds, which were near 0.7% of everything screened.
procasp3 activ – activators of human procaspase-3 D3A mutant, primary screen, biochemical, absorbance, PC-3 D3A mutant, single concentration; Caspase-3 (Homo sapiens), P42574; recombinant procaspase-3 D3A, Ac-DEVD-pNA absorbance 405 nm; activation, % at 8.5 µM; hit rate 0.11% among 330,000; AID 463141, 2010;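 active = activation above the mean of all tested compounds plus 3 SD, cut at about 21% in these data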;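 also: 0% = DMSO alone and 100% = DMSO wells spiked with extra 5 µM PC-3 D3A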
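Test system: Procaspase-3 D3A mutant; medium: Zinc-free HEPES/NaCl buffer with 0.01% Triton X-100 at pH 7.4; reagent: DEVD-pNA substrate; doses: one concentration, 8.5 µM nominal, 0.8% DMSO; times: 1 h preincubation plus 2 h reaction at 25 °C; signal: Epi-absorbance at 405 nm of released p-nitroaniline, 0 and 120 min; replicates: singlicate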
procasp7 counter – procaspase-7 activators, primary screen, counter-screen for procaspase-3 activator project, biochemical, absorbance, HTS, human | Caspase-7 (Homo sapiens), P55210 | recombinant procaspase-7, Ac-DEVD-pNA absorbance 405 nm; D23A/D198A/D206A triple mutant, cannot self-cleave; scale: DMSO 0, 5 µM enzyme 100 | activation, % at 8.5 µM | hit rate 0.093% among 330,000 | AID 463210, 2010;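 active = percent activation above the screen-wide mean plus 3 SD, cut at about 25% in these data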
Target sequence (P55210 whole entry D23A/D198A/D206A): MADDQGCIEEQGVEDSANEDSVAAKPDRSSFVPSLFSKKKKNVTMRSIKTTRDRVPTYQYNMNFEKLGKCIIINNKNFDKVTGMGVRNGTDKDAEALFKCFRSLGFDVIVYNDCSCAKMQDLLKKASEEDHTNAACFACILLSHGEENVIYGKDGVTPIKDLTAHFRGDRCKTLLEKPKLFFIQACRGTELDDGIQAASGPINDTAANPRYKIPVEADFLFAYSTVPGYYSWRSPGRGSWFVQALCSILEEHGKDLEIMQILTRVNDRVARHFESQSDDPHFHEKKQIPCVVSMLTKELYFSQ
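Assay system: Uncleavable procaspase-7 mutant enzyme / Input: 2 µM procaspase-7 mutant as dispensed / Dosing: single nominal 8.5 µM compound dose, 0.8% DMSO final / Timing: 1 h enzyme–compound preincubation and 2 h substrate reaction, both 25 °C / Detection: p-Nitroaniline absorbance at 405 nm, read at 0 and 120 min / Replication: singlicate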
GAA850 FXN act – FXN promoter activators, primary screen, cell-based, luciferase luminescence, HEK293 lucGAA850; HEK293 lucGAA850 FXN promoter luciferase reporter, 24 h; percent of 10 µM SAHA response; AID 540364, 2011; activation, % at 6 µM; hit rate 0.56% among 360,000;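 active = activation above the average of all compounds screened plus 3 SD, cutoff fixed separately per campaign, cut at about 7.5% in these data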;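 also: 0% = DMSO wells and 100% = 10 µM SAHA wells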
GAA30 counter – GAA30 FXN promoter activators, confirmation, counter-screen for GAA850 frataxin promoter activator project, cell-based, luminescence, HEK293, lucGAA30, triplicate; shares compounds with GAA850 FXN act; HEK293 lucGAA30 FXN promoter luciferase, 24 h; DMSO = 0%, 5 µM ipriflavone = 100%; activation, % at 6 µM; hit rate 66% among 1,900;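 active = mean activation above the mean of solvent-only control wells plus 3 SD, cut at about 22% in these data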;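 also: counterscreen of GAA850 promoter hits where activity marks nonselective or luminescence artifacts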
GAA850 confirm – FXN GAA850 promoter activators in reporter cells, confirmation, cell-based, luminescence, HEK293 lucGAA850, triplicate. activation, % at 6 µM. hit rate 86% among 1,900. shares compounds with GAA850 FXN act. HEK293 lucGAA850 FXN promoter luciferase reporter, 24 h; 100% = activation by SAHA. AID 588351, 2011;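 active = mean activation above a set limit taken from the primary screen, cut at about 8% in these data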;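 also: 0% = DMSO wells and 100% = 10 µM SAHA wells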
Active calls of the source: *; x = no result given.

SMILES	procasp3 activ	procasp7 counter	GAA850 FXN act	GAA30 counter	GAA850 confirm
O=C(CSc1nc(=O)n(CCCN2CCOCC2)c2c1CCCC2)Nc1cccc(F)c1	3	4	1	x	x
COCc1cc(C)nc2sc(C(=O)Nc3ccccc3C)c(N)c12	0	-3	2	x	x
COCCNc1c(-c2ccc(OC)cc2)nc2ccc(Cl)cn12	-3	-8	7	x	x
O=C(Nc1ccccc1Cl)c1cc(C2CCCCN2C(=O)c2ccccc2)on1 (stereo unspecified)	x	x	-1	x	x
COc1ccc2oc(C(=O)N3CCN(S(=O)(=O)c4c(C)c(C)cc(C)c4C)CC3)c(C)c2c1	x	x	0	x	x
CCN1C(=O)[C@H]2[C@@H](c3ccc(C)cc3)N3C(=O)N(c4cccc(Cl)c4)C(=O)[C@@]3(CC(C)C)[C@H]2C1=O	-6	-2	17*	26*	12*
CC(C)(C)Nc1ncnc2sc(-c3ccccc3)cc12	-5	-14	1	x	x
CC1=CC(=C(C#N)c2nc3ccccc3s2)C=C(C)N1CC1CCCO1 (stereo unspecified)	-22	-24	7.8*	39*	32*
C[C@@H]1CN([C@H](C)CO)C(=O)c2c(c3ccccc3n2C)-c2ccccc2CO[C@@H]1CN(C)C(=O)Nc1ccc2c(c1)OCO2	x	x	-7	x	x
COc1ccc(-c2nn3c(-c4ccccc4)nnc3s2)cc1	3	8	1	x	x
CCCCC1(Cc2ccc([N+](=O)[O-])cc2)C(=O)N(c2ccccc2)N(c2ccccc2)C1=O	11	15	9.5*	14	7
COCCn1c(C)cc(C(=O)COC(=O)c2cncc(Br)c2)c1C	6	6	3	x	x
O/N=C(/c1ccc(F)cc1)C1CC1c1c(F)cccc1Cl (stereo unspecified)	-1	9	3	x	x
C/C(=N\NC(=O)c1sccc1C)c1cccnc1	x	x	3	x	x
COc1cc(-c2c(C#N)c(N)nc3c2CCCC3)ccc1O	-5	-4	0	x	x
COc1ccccc1OCC(=O)Nc1cc(C)ccc1NC(=O)c1ccco1	-1	2	-1	x	x
CC(NS(=O)(=O)c1ccc(Br)cc1)C(c1cccs1)N1CCN(C)CC1 (stereo unspecified)	5	-3	17*	11	2
Cc1ccc2nc(NCCNC(=O)c3ccccc3)c(C#N)cc2c1	-3	2	4	x	x
CSC1=C(C#N)C(c2ccccc2Cl)C2=C(N1)c1ccccc1C2=O (stereo unspecified)	-3	-5	1	x	x
CC(C)C[C@@]12C(=O)N(c3cccc(F)c3)C(=O)N1[C@H](c1ccc(Br)cc1)[C@@H]1C(=O)N(C(C)(C)C)C(=O)[C@@H]12	1	-6	17*	29*	18*
COC(=O)N=Nc1c(O)[nH]c2ccc(Br)cc12	2	3	10*	144*	32*
Cc1ccc(Nc2nc(N)nc(CSc3nc4ccccc4s3)n2)cc1	-2	10	11*	40*	22*
CCOC(=O)NC(=O)CSc1nc(C)cc(C)c1C#N	-4	0	8.2*	103*	30*
